Data on eleven compounds can be found in ChEMBL document CHEMBL1122140, “Derivatives of the potent angiotensin converting enzyme inhibitor 5(S)-benzamido-4-oxo-6-phenylhexanoyl-L-proline: effect of changes at positions 2 and 5 of the hexanoic acid portion” (J Med Chem, 1982).

SMILES strings stand for the structures. Bounds are passed on as bounds.

As usually defined, the inhibition in vivo is the relative decrease from the control value, in per cent. Read a low inhibition in vivo as a response near the control.

The test system of assay [1] is Rattus norvegicus. Put plainly: Base line of mean aortic blood pressure in the conscious Renal hypertensive rat was determined after oral administration of 30 mg/kg. It counts as functional, Artery.
Assay [2] relates to Rattus norvegicus. Put plainly: Change in mean aortic blood pressure expressed in hours after an oral administration of 30 mg/kg in conscious renal hypertensive rats.
For assay [3], the target named is Angiotensin-converting enzyme (Cavia porcellus). Put plainly: Inhibition of guinea pig serum Angiotensin I converting enzyme.
Assay [4] deals with Rattus norvegicus. Put plainly: Maximum effect on blood pressure in the conscious Renal hypertensive rat after oral administration of 30 mg/kg. It counts as functional. Summed up:
(§1)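 Male CD albino rats were clipped at four weeks old, and hypertension developed over 3–4 weeks. Rats weighed 280–320 g at cannulation and had chronic aortic cannulae implanted 2–4 days before testing. Only rats with mean aortic pressure above 160 mmHg were used. Dosing was oral in 4% gum acacia (2 mL/kg). One-minute running averages were recorded every 30 min and reported as mean ± SEM, two-tailed p < 0.05.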

Assay [5] concerns Rattus norvegicus. Put plainly: Change in mean aortic blood pressure expressed in hours after an oral administration of 3 mg/kg in conscious normotensive rats. It is filed as functional, Artery.
For assay [6], the system named is Rattus norvegicus. Put plainly: Inhibition of blood pressure increase produced by iv injection of angiotensin I in conscious normotensive rats at a dose of 3 mg/kg. It counts as functional.
In assay [7] the test system is Rattus norvegicus. Put plainly: Inhibition of blood pressure increase produced by iv injection of angiotensin I in conscious normotensive rats at a dose of 30 mg/kg. It is filed as functional.
Assay [8] has as its system Rattus norvegicus. Put plainly: Angiotensin I(AI) response to return to 70% of the pretreatment control response was determined at a dose of 3 mg/kg, iv. It counts as functional.
Assay [9] deals with Rattus norvegicus. Put plainly: Angiotensin I(AI) response to return to 70% of the pretreatment control response was determined at a dose of 30 mg/kg, po. It is filed as functional.
For assay [10], the system named is Rattus norvegicus. Put plainly: Angiotensin I(AI) response to return to 70% of the pretreatment control response was determined at a dose of 3 mg/kg. It is filed as functional.
Assay [11] relates to Rattus norvegicus. Put plainly: Change in mean aortic blood pressure expressed in hours after an oral administration of 3 mg/kg in conscious renal hypertensive rats.
Assay [12] relates to Rattus norvegicus. Put plainly: Base line of mean aortic blood pressure in the conscious Renal hypertensive rat was determined after oral administration of 3 mg/kg. It is filed as functional. The following applies: Artery. A digest of the protocol: as §1
Assay [13] has as its system Rattus norvegicus. Put plainly: Change in mean aortic blood pressure expressed in hours after an oral administration of 30 mg/kg in conscious renal hypertensive rats. This is another data set of the same source.

For `CCCCCCCC(=O)N[C@@H](Cc1ccccc1)C(=O)CCC(=O)N1CCCC1C(=O)O` (stereo not given in full), the “Mean aortic blood pressure” value in [1] was found to be 182 mmHg; in assay [4], 167 mmHg. For the same compound, the Change in assay [2] is -15 mmHg. In assay [3], the I50 stood at 650 nM.

Regarding `CCCCCC(=O)N[C@@H](Cc1ccccc1)C(=O)CCC(=O)N1CCCC1C(=O)O` (stereo not given in full), the “Mean aortic blood pressure” value in [1] amounted to 193 mmHg; in assay [4], 191 mmHg. The compound further gave an I50 in assay [3] of 47 nM. This compound yielded a Change in [5] of -2 mmHg.

For the compound `CCCCOC(=O)NC(Cc1ccccc1)C(=O)CC(C)C(=O)N1CCCC1C(=O)O` (stereo not given), the “Mean aortic blood pressure” value in assay [1] was determined as 188 mmHg; in assay [4], 176 mmHg. The compound also displayed a Change in assay [2] of -12 mmHg. This compound also returned an I50 in assay [3] of 29 nM.

Regarding `CCCCOC(=O)NC(Cc1ccccc1)C(=O)CCC(=O)N1CCCC1C(=O)O` (stereo not given), the “Mean aortic blood pressure” value is recorded as 175 mmHg in assay [1] and 160 mmHg in assay [4]. In addition, in [2], the Change was -15 mmHg. This compound also returned an I50 in assay [3] of 210 nM.

As for `C[C@H](CC(=O)[C@@H](Cc1ccccc1)NC(=O)c1ccccc1)C(=O)N1CCC[C@H]1C(=O)O`, the “Mean aortic blood pressure” value in assay [1] is recorded as 188 mmHg; in assay [4], 166 mmHg. Also, the Change in assay [5] is -22 mmHg.

With `C[C@@H](CC(=O)[C@@H](Cc1ccccc1)NC(=O)c1ccccc1)C(=O)N1CCC[C@H]1C(=O)O`, the figures for the “Mean aortic blood pressure” value in [1] and in [4] were 183 mmHg and 163 mmHg, respectively. The Change in assay [2] is -20 mmHg.

Regarding `CCCCCCCCCC(=O)N[C@@H](Cc1ccccc1)C(=O)CCC(=O)N1CCCC1C(=O)O` (stereo not given in full), the “Mean aortic blood pressure” value in assay [1] is recorded as 197 mmHg; in assay [4], 176 mmHg. The compound also displayed an I50 in [3] of 6500 nM. The compound further yielded a Change in assay [5] of -21 mmHg.

Compound `O=C(N[C@@H](Cc1ccccc1)C(=O)CCC(=O)N1CCC[C@H]1C(=O)O)c1ccccc1` returned an inhibition in vivo at 3 mg/kg in assay [6] of 57%. Also, the “Mean aortic blood pressure” value in assay [1] is 190 mmHg. In [2], this compound returned a Change of -12 mmHg. Besides, the inhibition in vivo at 30 mg/kg in assay [7] stood at 48%.

For `C[C@@H](CC(=O)[C@H](Cc1ccccc1)NC(=O)c1ccccc1)C(=O)N1CCC[C@H]1C(=O)O`, the inhibition in vivo at 3 mg/kg in [6] was 74%. The “Mean aortic blood pressure” value in assay [1] was 189 mmHg; in assay [4] it was 173 mmHg. Besides, the Change in assay [2] is -16 mmHg. For the same compound, the AI recovery time in assay [8] was 71 min; in assay [9], greater than 180 min. The same compound registered an inhibition in vivo at 30 mg/kg in assay [7] of 71%.

On to `C[C@H](CC(=O)[C@H](Cc1ccccc1)NC(=O)c1ccccc1)C(=O)N1CCC[C@H]1C(=O)O`, for which, in assay [6], at 3 mg/kg the inhibition in vivo was 100%. Further, the results for the Mean aortic blood pressure in assay [1] and in assay [4] were 197 mmHg and 159 mmHg, respectively. For the same compound, the AI recovery time in assay [8] was determined as 73 min; in [9], 143 min; in assay [10] it was 73 min. Also, the Change is -40 mmHg in assay [11] and -38 mmHg in assay [13]. This compound yielded a Mean aortic blood pressure at 3 mg/kg in assay [12] of 209 mmHg. This compound yielded an inhibition in vivo at 30 mg/kg in assay [7] of 100%.

In turn, `C[C@H](CS)C(=O)N1CCC[C@H]1C(=O)O` [CAPTOPRIL] yielded an inhibition in vivo at 3 mg/kg in assay [6] of 95%. In [4], the “Mean aortic blood pressure” value was 99 mmHg. At 30 mg/kg the inhibition in vivo in [7] was 69%.
